Tested on: U2OS
Assay: Multiplex assay against U2OS
Type: toxicity, cell-based
Details: human
Outline: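 Hoechst33342, BioTracker Green Microtubule Cytoskeleton Dye, MitoTracker Red and Annexin V Alexa Fluor 680 were added to live cells at seeding, and imaging on a CQ1 microscope at 37°C and 5% CO2 followed compound addition. Gating by CellPathfinder machine learning separated cells into Hoechst high-intensity objects or normal cells, then normal cells into healthy, pyknosed or fragmented nuclei, then pyknosed cells into mitotic or apoptotic. Per cents of healthy-nucleus cells are reported for the tubulin, mitochondrial-mass and membrane-permeability phenotypes.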

[1] = 12 h, 1 µM, compound concentration 1 uM, replicate 1
[2] = 12 h, 1 µM, compound concentration 1 uM, replicate 2
[3] = 12 h, 10 µM, compound concentration 10 uM, replicate 1
[4] = 12 h, 10 µM, compound concentration 10 uM, replicate 2
[5] = 24 h, 1 µM, compound concentration 1 uM, replicate 1
[6] = 24 h, 1 µM, compound concentration 1 uM, replicate 2
[7] = 24 h, 10 µM, compound concentration 10 uM, replicate 1
[8] = 24 h, 10 µM, compound concentration 10 uM, replicate 2
[9] = 48 h, 1 µM, compound concentration 1 uM, replicate 1
[10] = 48 h, 1 µM, compound concentration 1 uM, replicate 2
[11] = 48 h, 10 µM, compound concentration 10 uM, replicate 1
[12] = 48 h, 10 µM, compound concentration 10 uM, replicate 2

C[C@H](NC(=O)c1c(C(F)F)nn(C)c1Oc1cccc(C(F)(F)F)c1)c1ccc(C(=O)O)cc1 [PALUPIPRANT]
Population Apoptotic (%) [1]: 60%
Population Fragmented Nuclei (%) [1]: 27%
Population Healthy Nuclei (%) [1]: 63%
Population Hoechst High Intensity Objects (%) [1]: 3%
Population Membrane Permeable-Phenotype (%) [1]: 4%
Population Mitochondria Different-Phenotype (%) [1]: 1%
Population Mitotic Cells (%) [1]: 39%
Population Normal (%) [1]: 96%
Population Pyknosed Nuclei (%) [1]: 8%
Population Tubulin-Different-Phenotype (%) [1]: 1%
Total Cell Count [1]: 266
Population Apoptotic (%) [2]: 91%
Population Fragmented Nuclei (%) [2]: 12%
Population Healthy Nuclei (%) [2]: 78%
Population Hoechst High Intensity Objects (%) [2]: 0%
Population Mitochondria Different-Phenotype (%) [2]: 0%
Population Mitotic Cells (%) [2]: 8%
Population Normal (%) [2]: 99%
Population Pyknosed Nuclei (%) [2]: 9%
Population Tubulin-Different-Phenotype (%) [2]: 2%
Total Cell Count [2]: 132
Population Apoptotic (%) [3]: 83%
Population Fragmented Nuclei (%) [3]: 28%
Population Healthy Nuclei (%) [3]: 62%
Population Hoechst High Intensity Objects (%) [3]: 3%
Population Membrane Permeable-Phenotype (%) [3]: 7%
Population Mitochondria Different-Phenotype (%) [3]: 4%
Population Mitotic Cells (%) [3]: 16%
Population Normal (%) [3]: 96%
Population Pyknosed Nuclei (%) [3]: 8%
Population Tubulin-Different-Phenotype (%) [3]: 5%
Total Cell Count [3]: 293
Population Apoptotic (%) [4]: 100%
Population Fragmented Nuclei (%) [4]: 13%
Population Healthy Nuclei (%) [4]: 77%
Population Membrane Permeable-Phenotype (%) [4]: 5%
Population Mitochondria Different-Phenotype (%) [4]: 2%
Population Mitotic Cells (%) [4]: 0%
Population Tubulin-Different-Phenotype (%) [4]: 2%
Total Cell Count [4]: 117
Population Apoptotic (%) [5]: 87%
Population Fragmented Nuclei (%) [5]: 20%
Population Healthy Nuclei (%) [5]: 72%
Population Hoechst High Intensity Objects (%) [5]: 2%
Population Membrane Permeable-Phenotype (%) [5]: 4%
Population Mitochondria Different-Phenotype (%) [5]: 1%
Population Mitotic Cells (%) [5]: 12%
Population Normal (%) [5]: 97%
Population Pyknosed Nuclei (%) [5]: 7%
Population Tubulin-Different-Phenotype (%) [5]: 3%
Total Cell Count [5]: 316
Population Apoptotic (%) [6]: 94%
Population Fragmented Nuclei (%) [6]: 14%
Population Healthy Nuclei (%) [6]: 73%
Population Hoechst High Intensity Objects (%) [6]: 1%
Population Membrane Permeable-Phenotype (%) [6]: 5%
Population Mitochondria Different-Phenotype (%) [6]: 0%
Population Mitotic Cells (%) [6]: 5%
Population Normal (%) [6]: 98%
Population Pyknosed Nuclei (%) [6]: 11%
Population Tubulin-Different-Phenotype (%) [6]: 5%
Total Cell Count [6]: 147
Population Apoptotic (%) [7]: 91%
Population Fragmented Nuclei (%) [7]: 18%
Population Healthy Nuclei (%) [7]: 74%
Population Hoechst High Intensity Objects (%) [7]: 2%
Population Membrane Permeable-Phenotype (%) [7]: 5%
Population Mitochondria Different-Phenotype (%) [7]: 3%
Population Mitotic Cells (%) [7]: 8%
Population Normal (%) [7]: 97%
Population Pyknosed Nuclei (%) [7]: 7%
Population Tubulin-Different-Phenotype (%) [7]: 1%
Total Cell Count [7]: 339
Population Fragmented Nuclei (%) [8]: 13%
Population Healthy Nuclei (%) [8]: 77%
Population Mitochondria Different-Phenotype (%) [8]: 1%
Population Pyknosed Nuclei (%) [8]: 8%
Population Tubulin-Different-Phenotype (%) [8]: 0%
Total Cell Count [8]: 139
Population Apoptotic (%) [9]: 82%
Population Fragmented Nuclei (%) [9]: 15%
Population Healthy Nuclei (%) [9]: 73%
Population Hoechst High Intensity Objects (%) [9]: 2%
Population Membrane Permeable-Phenotype (%) [9]: 3%
Population Mitochondria Different-Phenotype (%) [9]: 1%
Population Mitotic Cells (%) [9]: 17%
Population Normal (%) [9]: 97%
Population Pyknosed Nuclei (%) [9]: 11%
Population Tubulin-Different-Phenotype (%) [9]: 1%
Total Cell Count [9]: 426
Population Apoptotic (%) [10]: 92%
Population Healthy Nuclei (%) [10]: 70%
Population Hoechst High Intensity Objects (%) [10]: 0%
Population Mitochondria Different-Phenotype (%) [10]: 0%
Population Mitotic Cells (%) [10]: 7%
Population Normal (%) [10]: 99%
Population Pyknosed Nuclei (%) [10]: 13%
Population Tubulin-Different-Phenotype (%) [10]: 2%
Total Cell Count [10]: 207
Population Apoptotic (%) [11]: 91%
Population Fragmented Nuclei (%) [11]: 18%
Population Healthy Nuclei (%) [11]: 73%
Population Hoechst High Intensity Objects (%) [11]: 2%
Population Membrane Permeable-Phenotype (%) [11]: 5%
Population Mitochondria Different-Phenotype (%) [11]: 3%
Population Mitotic Cells (%) [11]: 8%
Population Normal (%) [11]: 97%
Population Pyknosed Nuclei (%) [11]: 7%
Population Tubulin-Different-Phenotype (%) [11]: 3%
Total Cell Count [11]: 463
Population Apoptotic (%) [12]: 85%
Population Fragmented Nuclei (%) [12]: 14%
Population Healthy Nuclei (%) [12]: 79%
Population Hoechst High Intensity Objects (%) [12]: 1%
Population Membrane Permeable-Phenotype (%) [12]: 1%
Population Mitochondria Different-Phenotype (%) [12]: 1%
Population Mitotic Cells (%) [12]: 14%
Population Normal (%) [12]: 98%
Population Pyknosed Nuclei (%) [12]: 6%
Population Tubulin-Different-Phenotype (%) [12]: 0%
Total Cell Count [12]: 223

O=C(O)c1cc2ccccc2c(Cc2c(O)c(C(=O)O)cc3ccccc23)c1O [PAMOIC ACID]
Population Apoptotic (%) [1]: 85%
Population Fragmented Nuclei (%) [1]: 23%
Population Healthy Nuclei (%) [1]: 68%
Population Hoechst High Intensity Objects (%) [1]: 1%
Population Membrane Permeable-Phenotype (%) [1]: 2%
Population Mitochondria Different-Phenotype (%) [1]: 0%
Population Mitotic Cells (%) [1]: 15%
Population Normal (%) [1]: 98%
Population Pyknosed Nuclei (%) [1]: 8%
Population Tubulin-Different-Phenotype (%) [1]: 0%
Total Cell Count [1]: 246
Population Apoptotic (%) [2]: 50%
Population Fragmented Nuclei (%) [2]: 15%
Population Healthy Nuclei (%) [2]: 73%
Population Hoechst High Intensity Objects (%) [2]: 0%
Population Membrane Permeable-Phenotype (%) [2]: 12%
Population Mitochondria Different-Phenotype (%) [2]: 6%
Population Mitotic Cells (%) [2]: 50%
Population Normal (%) [2]: 100%
Population Pyknosed Nuclei (%) [2]: 11%
Population Tubulin-Different-Phenotype (%) [2]: 13%
Total Cell Count [2]: 109
Population Apoptotic (%) [3]: 75%
Population Fragmented Nuclei (%) [3]: 19%
Population Healthy Nuclei (%) [3]: 75%
Population Hoechst High Intensity Objects (%) [3]: 2%
Population Membrane Permeable-Phenotype (%) [3]: 6%
Population Mitochondria Different-Phenotype (%) [3]: 1%
Population Mitotic Cells (%) [3]: 25%
Population Normal (%) [3]: 97%
Population Pyknosed Nuclei (%) [3]: 4%
Population Tubulin-Different-Phenotype (%) [3]: 4%
Total Cell Count [3]: 259
Population Apoptotic (%) [4]: 87%
Population Hoechst High Intensity Objects (%) [4]: 0%
Population Membrane Permeable-Phenotype (%) [4]: 5%
Population Mitochondria Different-Phenotype (%) [4]: 3%
Population Mitotic Cells (%) [4]: 12%
Population Normal (%) [4]: 100%
Population Pyknosed Nuclei (%) [4]: 5%
Population Tubulin-Different-Phenotype (%) [4]: 2%
Total Cell Count [4]: 140
Population Apoptotic (%) [5]: 92%
Population Fragmented Nuclei (%) [5]: 18%
Population Healthy Nuclei (%) [5]: 72%
Population Hoechst High Intensity Objects (%) [5]: 1%
Population Membrane Permeable-Phenotype (%) [5]: 2%
Population Mitochondria Different-Phenotype (%) [5]: 0%
Population Mitotic Cells (%) [5]: 8%
Population Normal (%) [5]: 98%
Population Pyknosed Nuclei (%) [5]: 8%
Population Tubulin-Different-Phenotype (%) [5]: 1%
Total Cell Count [5]: 288
Population Apoptotic (%) [6]: 76%
Population Fragmented Nuclei (%) [6]: 20%
Population Healthy Nuclei (%) [6]: 70%
Population Hoechst High Intensity Objects (%) [6]: 0%
Population Membrane Permeable-Phenotype (%) [6]: 11%
Population Mitochondria Different-Phenotype (%) [6]: 2%
Population Mitotic Cells (%) [6]: 23%
Population Normal (%) [6]: 99%
Population Pyknosed Nuclei (%) [6]: 9%
Population Tubulin-Different-Phenotype (%) [6]: 7%
Total Cell Count [6]: 139
Population Apoptotic (%) [7]: 82%
Population Fragmented Nuclei (%) [7]: 17%
Population Healthy Nuclei (%) [7]: 76%
Population Hoechst High Intensity Objects (%) [7]: 3%
Population Membrane Permeable-Phenotype (%) [7]: 5%
Population Mitochondria Different-Phenotype (%) [7]: 2%
Population Mitotic Cells (%) [7]: 17%
Population Normal (%) [7]: 96%
Population Pyknosed Nuclei (%) [7]: 5%
Population Tubulin-Different-Phenotype (%) [7]: 3%
Total Cell Count [7]: 314
Population Apoptotic (%) [8]: 90%
Population Fragmented Nuclei (%) [8]: 13%
Population Healthy Nuclei (%) [8]: 79%
Population Hoechst High Intensity Objects (%) [8]: 1%
Population Membrane Permeable-Phenotype (%) [8]: 7%
Population Mitochondria Different-Phenotype (%) [8]: 3%
Population Mitotic Cells (%) [8]: 9%
Population Normal (%) [8]: 98%
Population Pyknosed Nuclei (%) [8]: 6%
Population Tubulin-Different-Phenotype (%) [8]: 7%
Total Cell Count [8]: 163
Population Apoptotic (%) [9]: 83%
Population Fragmented Nuclei (%) [9]: 16%
Population Healthy Nuclei (%) [9]: 74%
Population Hoechst High Intensity Objects (%) [9]: 1%
Population Membrane Permeable-Phenotype (%) [9]: 2%
Population Mitochondria Different-Phenotype (%) [9]: 1%
Population Mitotic Cells (%) [9]: 16%
Population Normal (%) [9]: 98%
Population Pyknosed Nuclei (%) [9]: 9%
Population Tubulin-Different-Phenotype (%) [9]: 2%
Total Cell Count [9]: 469
Population Apoptotic (%) [10]: 90%
Population Fragmented Nuclei (%) [10]: 11%
Population Healthy Nuclei (%) [10]: 76%
Population Hoechst High Intensity Objects (%) [10]: 2%
Population Membrane Permeable-Phenotype (%) [10]: 9%
Population Mitochondria Different-Phenotype (%) [10]: 3%
Population Mitotic Cells (%) [10]: 10%
Population Normal (%) [10]: 97%
Population Pyknosed Nuclei (%) [10]: 11%
Population Tubulin-Different-Phenotype (%) [10]: 5%
Total Cell Count [10]: 177
Population Apoptotic (%) [11]: 96%
Population Fragmented Nuclei (%) [11]: 15%
Population Healthy Nuclei (%) [11]: 77%
Population Hoechst High Intensity Objects (%) [11]: 3%
Population Membrane Permeable-Phenotype (%) [11]: 5%
Population Mitochondria Different-Phenotype (%) [11]: 1%
Population Mitotic Cells (%) [11]: 3%
Population Normal (%) [11]: 96%
Population Pyknosed Nuclei (%) [11]: 6%
Population Tubulin-Different-Phenotype (%) [11]: 4%
Total Cell Count [11]: 455
Population Apoptotic (%) [12]: 89%
Population Fragmented Nuclei (%) [12]: 20%
Population Healthy Nuclei (%) [12]: 66%
Population Hoechst High Intensity Objects (%) [12]: 0%
Population Membrane Permeable-Phenotype (%) [12]: 6%
Population Mitochondria Different-Phenotype (%) [12]: 2%
Population Mitotic Cells (%) [12]: 10%
Population Normal (%) [12]: 99%
Population Pyknosed Nuclei (%) [12]: 13%
Population Tubulin-Different-Phenotype (%) [12]: 2%
Total Cell Count [12]: 218

— ChEMBL document CHEMBL5058577, “EUbOPEN Chemogenomics Library 2 (Multiplex)” (2022)
